High-throughput results deposited in PubChem by Broad Institute.
Pf Dd2 growth – inhibitors of Plasmodium falciparum Dd2 growth; activity change, % at 10 µM; AID 1159554; 94,000 tested, 2.3% active; P. falciparum Dd2 growth, SYBR Green, 72 h; stronger effect = lower value; in the data active = activity change below about -80%; inconclusive = no clear call, values can overlap the other calls
GASC1 inh – inhibitors of human demethylase GASC-1 KDM4C; Q9H3R0; GST-KDM4C 2-372, H3K9me3 peptide, LANCE TR-FRET; inhibition, % at 12.5 µM; 96,000 tested, 0.15% active;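 active = mean replicate inhibition above about 25%, with at least 55% of replicates also reaching it, limit read from the data, passing the limit was not always enough; inconclusive = only one of those two conditions met; inactive = neither condition met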
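reagent = H3K9me3 peptide substrate, Fe(II), 2-oxoglutarate | system = GST-tagged GASC-1 (JMJD2C) catalytic fragment, aa 2-372 | amount = enzyme final amount 10 nM | read-out = Fall in 671/618 emission ratio as inhibition | medium = HEPES buffer, pH 7.5, plus ascorbate | schedule = 30 min reaction, 60 min detection, RT | measured by = LANCE TR-FRET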
T cruzi growth-1 – T. cruzi proliferation inhibition. inhibition, % at 8.34 µM. AID 624255. 77,000 tested, 5.9% active. T. cruzi beta-gal in NIH3T3, GalScreen luminescence, 90 h;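 active = mean inhibition above about 93%, with at least 55% of replicates each passing it, limit read from the data, passing the limit was not always enough; inconclusive = only one of those two conditions holds; inactive = neither condition holds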
IDH1 mut inh – blocks human IDH1 R132H reductase activity. diaphorase/resazurin fluorescence, 60 min. inhibition, % at 10 µM. 70,000 tested, 0.18% active; in the data active = inhibition above about 34%; inconclusive = no clear call, values can overlap the other calls; inactive = below about 11%;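 note: 0% = DMSO and 100% = no enzyme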
Target sequence (O75874 whole entry R132H): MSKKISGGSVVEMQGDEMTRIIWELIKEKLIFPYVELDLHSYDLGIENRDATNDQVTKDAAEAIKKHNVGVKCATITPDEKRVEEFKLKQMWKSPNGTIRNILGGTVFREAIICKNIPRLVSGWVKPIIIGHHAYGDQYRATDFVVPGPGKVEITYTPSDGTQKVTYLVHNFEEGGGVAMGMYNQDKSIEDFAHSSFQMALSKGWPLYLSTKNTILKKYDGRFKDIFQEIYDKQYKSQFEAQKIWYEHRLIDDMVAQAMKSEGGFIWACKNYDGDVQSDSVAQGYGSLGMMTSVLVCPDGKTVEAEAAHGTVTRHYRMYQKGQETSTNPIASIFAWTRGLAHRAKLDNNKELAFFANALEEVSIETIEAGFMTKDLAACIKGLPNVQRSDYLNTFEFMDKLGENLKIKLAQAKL
T cruzi growth-2 – blocks T. cruzi growth in NIH3T3 host cells; shares compounds with T cruzi growth-1; T. cruzi beta-gal in NIH3T3, GalScreen luminescence, 90 h; inhibition, % at 8.35 µM; 5,600 tested, 72% active; AID 651739;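 active = mean replicate inhibition above about 95% and at least 55% of replicates individually reaching it, limit read from the data; inconclusive = only one of the two criteria is met; inactive = neither criterion is met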
T cruzi growth-3 – blocks T. cruzi growth in NIH3T3 host cells | shares compounds with T cruzi growth-1 | T. cruzi beta-gal in NIH3T3, GalScreen luminescence, 90 h | inhibition, % at 2.09 µM | 5,600 tested, 21% active | AID 651740;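 active = mean inhibition above about 95%, with at least 55% of replicates also reaching it, limit read from the data; inconclusive = meets just one of the two conditions; inactive = meets neither condition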;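 note: plate controls were neutral control median for no effect and positive control median for full effect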
3T3 cytotox – kills mouse NIH/3T3 fibroblasts. shares compounds with T cruzi growth-1. NIH/3T3 viability, CellTiter-Glo ATP luminescence, 90 h. cytotoxicity (signal decrease), % at 8.35 µM. 5,600 tested, 14% active. AID 651742;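 active = mean signal decrease across replicates above about 35% based on untreated-well scatter, with enough replicates individually passing, limit read from the data; inconclusive = no rule stated though some were filed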;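 note: 0% = median of neutral control wells and 100% = median of positive control wells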
NIH3T3 tox 2 – kills mouse NIH/3T3 fibroblasts; inhibition, % at 24.9 µM; shares compounds with T cruzi growth-1; 5,600 tested, 56% active; NIH/3T3 viability, CellTiter-Glo ATP luminescence, 90 h;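 active = mean loss of cell viability signal at or above a set limit, and enough replicates individually reaching it; inconclusive = meets only the mean limit or only the replicate share; inactive = meets neither condition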;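 note: 0% = median of neutral control wells and 100% = median of positive control wells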
An asterisk follows results filed as active; ? = inconclusive; · = no result shown. The list is not random: actives were taken first. Their share in the collection is about 5.8%.

SMILES | Pf Dd2 growth | GASC1 inh | T cruzi growth-1 | IDH1 mut inh | T cruzi growth-2 | T cruzi growth-3 | 3T3 cytotox | NIH3T3 tox 2
Cn1cnc(S(=O)(=O)N2CC[C@H]3[C@H](CO)Nc4ccc(-c5ccccc5)cc4[C@H]32)c1 | 7 | 1 | 101* | · | 103* | 62 | -14 | 9
C[C@H]1CCCCO[C@H](CN(C)S(=O)(=O)c2ccc(F)cc2)[C@@H](C)CN([C@@H](C)CO)C(=O)c2cc(NS(=O)(=O)c3ccc(F)cc3)ccc2O1 | -64 | 1 | 99* | -1 | 110* | 68 | 3 | -3
Cc1cccc(-n2c3c(c(=O)[nH]c2=S)C(NC(=O)CN2CCCC2=O)(C(F)(F)F)C(=O)N3)c1 (configuration not stated) | · | · | · | 7 | · | · | · | ·
C[C@@H]1CN([C@@H](C)CO)C(=O)c2cc(C#CCN(C)C)cnc2O[C@H]1CN(C)S(=O)(=O)c1ccccc1 | -14 | 3 | 97* | -1 | 102* | 87 | -23 | -6
CN(C)CC#Cc1ccc([C@@H]2[C@@H](CO)N3CCCCN(C(=O)Nc4ccc(F)cc4)C[C@@H]23)cc1 | -20 | 4 | ? | · | 106* | 82 | 2 | ?
O=C(CSc1nc(-c2ccccc2)cs1)Nc1ccccc1 | · | · | · | 0 | · | · | · | ·
Cc1cccc(-c2ccc([C@H]3[C@H](CO)N4CCCCN(Cc5cccnc5)C[C@@H]34)cc2)c1 | -64 | · | 104* | · | 106* | 68 | 22 | 101*
C[C@@H]1CN([C@@H](C)CO)C(=O)c2cc(NC(=O)Nc3cccc4ccccc34)ccc2O[C@@H]1CN(C)Cc1ccc(C(F)(F)F)cc1 | 33 | -1 | 106* | 0 | 106* | 107* | 53* | 46*
C[C@@H]1CN([C@H](C)CO)C(=O)c2cc(NC(=O)C3CCCCC3)ccc2O[C@H]1CN(C)Cc1ccc(-c2ccccc2)cc1 | -10 | 0 | ? | 3 | 108* | -5 | 4 | 39*
Cc1ccc(S(=O)(=O)Nc2ccc3c(c2)C(=O)N([C@@H](C)CO)C[C@@H](C)[C@@H](CN(C)S(=O)(=O)c2ccc(Cl)cc2)OCCCC[C@@H](C)O3)cc1 | -69 | 1 | 47 | · | · | · | · | ·
CCS(=O)(=O)Nc1ccc2c(c1)C(=O)N(C)C[C@@H](OC)[C@H](C)CN(Cc1ccccn1)[C@@H](C)CO2 | 40 | 2 | 99* | 0 | -25 | -32 | -6 | 4
COc1ccc(C#Cc2ccc([C@@H]3[C@H](CO)N4CCCCN(C(=O)c5ccncc5)C[C@@H]34)cc2)cc1 | -32 | -1 | 105* | · | 88 | 74 | 21 | 104*
COc1cccc(NC(=O)N(C)C[C@@H]2Oc3ncc(C#Cc4ccc(F)cc4)cc3C(=O)N([C@H](C)CO)C[C@@H]2C)c1 | -28 | -3 | 104* | · | 98* | 34 | 26 | 81*
C[C@H](CO)N1C[C@H](C)[C@@H](CN(C)Cc2ccc(Oc3ccccc3)cc2)Oc2ccc(NC(=O)c3ccncc3)cc2CC1=O | -21 | -1 | 97* | 5 | 111* | 40 | 12 | 106*
C[C@@H]1CN([C@@H](C)CO)S(=O)(=O)c2ccc(C3=CCCC3)cc2O[C@@H]1CN(C)Cc1ccccc1F | -77 | 1 | 114* | · | 99* | 110* | -4 | 104*
C[C@@H]1CN([C@H](C)CO)C(=O)c2cc(NC(=O)Nc3ccc(C(F)(F)F)cc3)ccc2O[C@@H](C)CCCCO[C@@H]1CN(C)C(=O)C1CCCCC1 | -84* | 0 | 121* | · | 92 | 116* | -12 | 23
C[C@H](CO)N1C[C@H](C)[C@H](CN(C)C(=O)Nc2ccc(C(F)(F)F)cc2)OCCCC[C@H](C)Oc2ccc(NS(=O)(=O)c3cccs3)cc2C1=O | -20 | 1 | 97* | 7 | 97* | 105* | -2 | 1
CC(O)c1nc2ccccc2n1CCCOc1ccc(Cl)cc1 (configuration not stated) | · | · | · | -1 | · | · | · | ·
C[C@@H]1CN([C@@H](C)CO)S(=O)(=O)c2ccc(-c3ccncc3)cc2O[C@H]1CN(C)C(=O)Nc1ccc(C(F)(F)F)cc1 | 17 | 0 | 83 | 0 | · | · | · | ·
CN(C)C(=O)c1ccc(-c2ccc([C@H]3[C@@H](CO)N4CCCCN(C(=O)C5CCCC5)C[C@H]34)cc2)cc1 | 18 | · | 102* | · | 105* | 101* | 15 | 39*
O=C(C1CCCC1)N1CCCCN2[C@H](C1)[C@H](c1ccc(-c3cccc(F)c3)cc1)[C@@H]2CO | 23 | · | 88 | · | · | · | · | ·
Cc1ccccc1-c1nnc(SCC(=O)Nc2ccc(F)c(F)c2)n1C | · | · | · | 0 | · | · | · | ·
CC(C)CC#Cc1ccc([C@@H]2[C@@H](CO)N3CCCCN(C(=O)Nc4ccccc4)C[C@@H]23)cc1 | 9 | -1 | 111* | · | 97* | 93 | 30 | 103*
CCC(=O)N[C@@H]1C=C[C@H](CC(=O)NCC2CCCCC2)O[C@@H]1CO | -11 | 2 | 82 | -1 | · | · | · | ·
COCC#Cc1ccc([C@@H]2[C@H](CO)N3CCCCN(S(=O)(=O)c4ccccc4C)C[C@@H]23)cc1 | -62 | -1 | 27 | · | · | · | · | ·
SMILES | Pf Dd2 growth | GASC1 inh | T cruzi growth-1 | IDH1 mut inh | T cruzi growth-2 | T cruzi growth-3 | 3T3 cytotox | NIH3T3 tox 2
CC(C)(C)[S@](=O)N1Cc2cc(C(=O)NCc3ccccc3F)nc(-c3cccc(-c4ccncc4)c3)c2[C@@H]1CCO | -77 | -1 | 99* | 0 | 102* | 90 | 20 | 103*
c1ccc(-c2nnc(SCc3nc4ccccc4s3)n2-c2ccccc2)cc1 | · | · | · | 0 | · | · | · | ·
C[C@@H]1CCCCO[C@@H](CN(C)Cc2ccccc2)[C@H](C)CN([C@@H](C)CO)C(=O)c2cc(NS(=O)(=O)c3ccc(Cl)cc3)ccc2O1 | -19 | 0 | 110* | · | 102* | 57 | 17 | 100*
CC(=O)c1ccc(NC(=O)C(C)N2C(=O)C3C4C=CC(C5CC45)C3C2=O)cc1 (configuration not stated) | · | · | · | -1 | · | · | · | ·
CN1c2ccc(-c3ccccc3F)cc2[C@@H]2[C@@H](CCN2S(=O)(=O)c2ccc(F)cc2)[C@H]1CO | 4 | 0 | 108* | · | 111* | 91 | ? | 49*
CCCN(C)C[C@@H]1OCCCC[C@@H](C)Oc2ccc(NC(=O)Nc3cccc4ccccc34)cc2C(=O)N([C@H](C)CO)C[C@@H]1C | ? | -1 | 71 | -1 | · | · | · | ·
CC(C)C#Cc1ccc([C@H]2[C@H]3CN(C(=O)NC(C)C)CCCCN3[C@H]2CO)cc1 | 11 | -1 | 54 | · | · | · | · | ·
